These results are taken from the RNAGym collection of RNA variant scans (doi:10.1002/anie.201605470).

B1: Osa-1-4 twister ribozyme (parent)
chain: CCGCCUAACACUGCCAAUGCCGGUCCCAAGCCCGGAUAAAAGUGGAGGGGGCGG

Variants of B1 are the subject of this series. Kind of series: self-cleavage, relative activity (ratio to wild type); higher = more cleavage; co-transcriptional. The essentials: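 Values are relative activity: the fraction cleaved, normalised to wild type. A doped DNA template for a 54-nucleotide twister ribozyme from Oryza sativa had 97 % wild-type base and 1 % of each other base at the 48 positions downstream of the cleavage site. The RNA was transcribed in vitro for 2 h at 37 °C so that it could cleave itself co-transcriptionally, then sequenced deeply, with cleavage status scored from the presence or absence of upstream sequence in reads.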
For C11U C15U, the self-cleavage was 0.13.

On to C11U C15A, for which the self-cleavage is 0.21.

For the variant C11U C15G, the self-cleavage stood at 0.19.

C11G G45A: the self-cleavage came to 0.05.

For C11G G45C, the self-cleavage came out at 0.04.

As for C11G G45U, the self-cleavage stood at 0.06.

In the case of C11U, the self-cleavage amounted to 0.94.

For the variant U12A U37A, the self-cleavage came out at 0.71.

With U12A U37G, the self-cleavage is 1.

In the case of U12A U37C, the self-cleavage turned out to be 1.

Take C11U G42C: the self-cleavage amounted to 0.85.

As to C11U G42U, the self-cleavage worked out at 0.47.

Consider C11U G42A, for which the self-cleavage was determined as 0.93.

G13A G35A: the self-cleavage worked out at 0.12.

Turning to G13A G35C, the self-cleavage was determined as 0.05.

With G13A G35U, the self-cleavage stood at 0.08.

Consider U12G U37A, for which the self-cleavage worked out at 0.6.

Turning to U12G U37G, the self-cleavage worked out at 0.52.

For U12G U37C, the self-cleavage stood at 0.55.

In the case of G13A G47A, the self-cleavage is 0.04.

With G13A G47C, the self-cleavage was 0.03.

On to G13A G47U, for which the self-cleavage was determined as 0.03.

Consider G13C G19U, for which the self-cleavage came out at 0.02.

In the case of G13C G19A, the self-cleavage is 0.03.

On to G13C G19C, for which the self-cleavage turned out to be 0.03.

Take G13C U43G: the self-cleavage stood at 0.03.

Regarding G13C U43C, the self-cleavage amounted to 0.02.

As for G13C U43A, the self-cleavage turned out to be 0.03.

In the case of C11U C14A, the self-cleavage is 0.07.

In the case of C11U C14U, the self-cleavage was 0.17.

C11U C14G: the self-cleavage was 0.09.

In the case of G13A G23U, the self-cleavage is 0.02.

Take G13A G23C: the self-cleavage was determined as 0.02.

For the variant G13A G23A, the self-cleavage came out at 0.04.

With G13A G30A, the self-cleavage worked out at 0.03.

As for G13A G30U, the self-cleavage worked out at 0.02.

For the variant G13A G30C, the self-cleavage was determined as 0.02.

For C11U G35A, the self-cleavage was 0.65.

On to C11U G35U, for which the self-cleavage amounted to 0.69.

Turning to C11U G35C, the self-cleavage worked out at 0.18.

On to C11G U43C, for which the self-cleavage was determined as 0.08.

As to C11G U43A, the self-cleavage is 0.15.

On to C11G U43G, for which the self-cleavage amounted to 0.05.

G13A U37G: the self-cleavage is 0.17.

Consider G13A U37A, for which the self-cleavage was 0.13.

On to G13A U37C, for which the self-cleavage stood at 0.12.

Turning to C11U G48C, the self-cleavage came to 0.06.

Regarding C11U G48A, the self-cleavage was 0.07.

As to C11U G48U, the self-cleavage amounted to 0.05.

Regarding G13A U12G, the self-cleavage is 0.09.

Take G13A U12A: the self-cleavage worked out at 0.07.

Take G13A U12C: the self-cleavage came to 0.04.

In the case of G13A U18A, the self-cleavage amounted to 0.09.

With G13A U18C, the self-cleavage came to 0.1.

For G13A U18G, the self-cleavage amounted to 0.24.

As for G13C G22A, the self-cleavage was 0.03.

Take G13C G22C: the self-cleavage was found to be 0.01.

G13C G22U: the self-cleavage came to 0.02.

Take G13C U24C: the self-cleavage turned out to be 0.03.

With G13C U24A, the self-cleavage stood at 0.02.

For the variant G13C U24G, the self-cleavage is 0.01.

Consider G13A G42C, for which the self-cleavage amounted to 0.04.

Regarding G13A G42A, the self-cleavage stood at 0.05.

As for G13A G42U, the self-cleavage is 0.02.

For the variant G13C G51U, the self-cleavage came to 0.02.

On to G13C G51A, for which the self-cleavage was 0.02.

With G13C G51C, the self-cleavage turned out to be 0.01.

Turning to C11U G13A, the self-cleavage was found to be 0.05.

In the case of C11U G13U, the self-cleavage came to 0.04.

Consider C11U G13C, for which the self-cleavage is 0.04.

For the variant U12G U43C, the self-cleavage is 0.08.

In the case of U12G U43A, the self-cleavage was 0.08.

As to U12G U43G, the self-cleavage was determined as 0.1.

On to U12C U18G, for which the self-cleavage was 0.61.

In the case of U12C U18C, the self-cleavage came out at 0.38.

With U12C U18A, the self-cleavage amounted to 0.46.

Turning to C11U G45U, the self-cleavage was determined as 0.09.

As to C11U G45C, the self-cleavage was determined as 0.06.

For the variant C11U G45A, the self-cleavage was determined as 0.09.

Consider C11G G49U, for which the self-cleavage came out at 0.05.

As for C11G G49C, the self-cleavage came to 0.03.

Consider C11G G49A, for which the self-cleavage turned out to be 0.05.

On to C11U G19A, for which the self-cleavage stood at 0.23.

Turning to C11U G19C, the self-cleavage worked out at 0.07.

As to C11U G19U, the self-cleavage came out at 0.1.

On to U12C U43G, for which the self-cleavage is 0.09.

Take U12C U43A: the self-cleavage is 0.11.

As for U12C U43C, the self-cleavage was 0.08.

On to G13C, for which the self-cleavage was found to be 0.03.

Consider G13U, for which the self-cleavage amounted to 0.03.

Regarding G13A, the self-cleavage was found to be 0.17.

Turning to C11G U37G, the self-cleavage amounted to 0.71.

Regarding C11G U37C, the self-cleavage was 0.69.

With C11G U37A, the self-cleavage is 0.38.

In the case of G13A G53C, the self-cleavage came out at 0.03.

Turning to G13A G53U, the self-cleavage amounted to 0.05.

Turning to G13A G53A, the self-cleavage stood at 0.06.

On to G13U G19A, for which the self-cleavage was determined as 0.03.

With G13U G19U, the self-cleavage worked out at 0.04.

On to G13U G19C, for which the self-cleavage was determined as 0.01.

G13C G44C: the self-cleavage was determined as 0.03.

On to G13C G44A, for which the self-cleavage came to 0.02.

For G13C G44U, the self-cleavage is 0.03.

Take G13A G44U: the self-cleavage was found to be 0.07.

With G13A G44A, the self-cleavage worked out at 0.05.

As to G13A G44C, the self-cleavage was 0.08.

For C11U C25A, the self-cleavage was found to be 0.08.

For C11U C25U, the self-cleavage was determined as 0.52.

For the variant C11U C25G, the self-cleavage stood at 0.05.

Consider C11G G48C, for which the self-cleavage stood at 0.03.

In the case of C11G G48U, the self-cleavage is 0.03.

In the case of C11G G48A, the self-cleavage turned out to be 0.03.

For the variant C11U G53U, the self-cleavage came out at 0.14.

With C11U G53C, the self-cleavage came out at 0.07.

Consider C11U G53A, for which the self-cleavage was found to be 0.62.

With C11U U12G, the self-cleavage came to 0.37.

As for C11U U12C, the self-cleavage was determined as 0.47.

Consider C11U U12A, for which the self-cleavage turned out to be 0.6.

Regarding G13A U43G, the self-cleavage turned out to be 0.04.

For G13A U43C, the self-cleavage is 0.05.

Turning to G13A U43A, the self-cleavage was determined as 0.05.

On to C11U U18G, for which the self-cleavage was found to be 0.7.

Turning to C11U U18C, the self-cleavage is 0.71.

Turning to C11U U18A, the self-cleavage was determined as 0.85.

For G13U G35U, the self-cleavage is 0.03.

Regarding G13U G35A, the self-cleavage was 0.03.

Consider G13U G35C, for which the self-cleavage came to 0.03.

Take G13A G51A: the self-cleavage is 0.05.

With G13A G51C, the self-cleavage was determined as 0.02.

On to G13A G51U, for which the self-cleavage was determined as 0.04.

For the variant G13U G42C, the self-cleavage was found to be 0.01.

Consider G13U G42U, for which the self-cleavage is 0.01.

On to G13U G42A, for which the self-cleavage is 0.02.

Take C11U C20A: the self-cleavage is 0.71.

Turning to C11U C20U, the self-cleavage stood at 0.78.

As to C11U C20G, the self-cleavage was found to be 0.09.

Turning to C11G G53C, the self-cleavage was found to be 0.04.

Consider C11G G53A, for which the self-cleavage turned out to be 0.17.

In the case of C11G G53U, the self-cleavage was 0.07.

With C11U G34U, the self-cleavage was 0.19.

Consider C11U G34A, for which the self-cleavage was 0.39.

For the variant C11U G34C, the self-cleavage is 0.08.

On to C11U G50A, for which the self-cleavage was 0.44.

C11U G50C: the self-cleavage amounted to 0.72.

Consider C11U G50U, for which the self-cleavage is 0.88.

C11G G50U: the self-cleavage stood at 0.42.

Consider C11G G50A, for which the self-cleavage worked out at 0.11.

With C11G G50C, the self-cleavage worked out at 0.15.

On to G13A G19A, for which the self-cleavage was determined as 0.08.

Take G13A G19U: the self-cleavage worked out at 0.04.

With G13A G19C, the self-cleavage came to 0.03.

In the case of G13U G44U, the self-cleavage stood at 0.04.

Turning to G13U G44A, the self-cleavage amounted to 0.03.

Take G13U G44C: the self-cleavage came to 0.03.

As to G13A G49C, the self-cleavage was 0.02.

On to G13A G49U, for which the self-cleavage amounted to 0.02.

As for G13A G49A, the self-cleavage was determined as 0.03.

U12A U18A: the self-cleavage came to 0.91.

For the variant U12A U18G, the self-cleavage worked out at 0.76.

Consider U12A U18C, for which the self-cleavage is 0.76.

Regarding U12A U43C, the self-cleavage was 0.11.

Take U12A U43G: the self-cleavage was 0.09.

Take U12A U43A: the self-cleavage is 0.13.

Turning to U12C U37G, the self-cleavage was found to be 0.66.

On to U12C U37A, for which the self-cleavage was 0.51.

For U12C U37C, the self-cleavage was 0.44.

C11G U24A: the self-cleavage is 0.04.
